Source: ChEMBL document CHEMBL3259749, “Design, synthesis and evaluation of novel 2,5,6-trisubstituted benzimidazoles targeting FtsZ as antitubercular agents” (Bioorg Med Chem, 2014)
≈ marks a conversion by molar mass, not a printed value. Calls of active or inactive are those of the source. No cut-off for these calls is given here.

Columns and labels:
[1] = tested on: Mycobacterium tuberculosis; experiment: Antimycobacterial activity against Mycobacterium tuberculosis H37Rv assessed as growth inhibition at 1 ug/ml after 7 days incubation by Alamar Blue staining-based broth microdilution assay; type: functional; conditions: 168 h, read-out: GI
[2] = tested on: Mycobacterium tuberculosis; experiment: Antimycobacterial activity against Mycobacterium tuberculosis H37Rv assessed as growth inhibition after 7 days incubation by Alamar Blue staining-based broth microdilution assay; type: functional; conditions: 168 h
Procedure, shortened: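 Mid-log Mtb H37Rv grown in 7H9 with 10% OADC and 0.05% Tween-80, added to 2-fold serial dilutions of DMSO-stocked compound at OD600 0.005. Incubated 6 days at 37 °C, then Alamar Blue added for a further 24 h at 37 °C. Colour change read by eye; MIC99 taken in triplicate.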

Vero = experiment: Cytotoxicity against African green monkey Vero cells […] by MTT assay; type: cell-based; conditions: Chlorocebus sabaeus
[3] = tested on: Mycobacterium tuberculosis; experiment: Inhibition of Mycobacterium tuberculosis FtsZ polymerization assessed as 90 degrees light scattering by fluorescence system
Procedure, shortened: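 His-tagged Mtb-FtsZ at 15 μM, Ni-resin and size-exclusion purified, preincubated with DMSO-stocked compound for up to 300 s. Buffer was 50 mM MES pH 6.5, 100 mM KCl, 5 mM MgCl2. Polymerization started with 100 μM GTP. 90° light scattering recorded at 30 °C, excitation/emission 400 nm, for up to 30 min.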

[4] = Binding affinity to Mycobacterium tuberculosis FtsZ assessed as fluorescence intensity at emission maximum 427.9 nm
Procedure, shortened: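 Fluorescence of compound held at 100 μM, titrated with His-tagged Mtb-FtsZ expressed in E. coli BL21(DE3). FtsZ was Ni-resin purified and dialysed into Tris storage buffer. Run in 50 mM MES, 100 mM KCl, 5 mM MgCl2, with no GTP. Excitation 316 nm, emission 427.9 nm. Kd obtained by fitting ΔF = (ΔFmax × L)/(Kd + L).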

[5] = tested on: Mycobacterium tuberculosis; experiment: Inhibition of Mycobacterium tuberculosis FtsZ polymerization assessed as reduction in length, density and aggregation of polymer at 40 to 80 uM by Transmission electron microscopy in presence of 25 uM GTP
Procedure, shortened: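 Mtb-FtsZ at 5 μM, Ni-NTA purified, held 15 min on ice with ethanol-stocked compound in 50 mM MES pH 6.5, 5 mM MgCl2, 100 mM KCl. GTP added to 25 μM final, then 30 min at 37 °C. Sample diluted 2-fold, negatively stained with 1% uranyl acetate on carbon-coated grids, imaged at 80 kV at 23,000x and 49,000x.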

| SMILES | inhibition of growth at 1 µg/mL [1] [%] | MIC [2] [µg/mL] | IC50 (Vero) [µM] | also measured |
| --- | --- | --- | --- | --- |
| CCCCSc1cc2[nH]c(C3CCCCC3)nc2cc1NC(=O)OCCC | 38 | 1.25 (≈ 3.21 µM) | 75 | – |
| CC(C)(C)c1ccc(C(=O)Nc2cc3nc(C4CCCCC4)[nH]c3cc2Sc2ccccc2)cc1 | 42 | – | – | – |
| CCCCOC(=O)Nc1cc2nc(C3CCCCC3)[nH]c2cc1N1CCCC1 | – | 0.39 (≈ 1.01 µM) | – | – |
| CC(C)(C)c1ccc(C(=O)Nc2cc3nc(C4CCCCC4)[nH]c3cc2SCc2ccccc2)cc1 | 52 | 12.5 (≈ 25.1 µM) | > 200 | – |
| O=S(=O)(Nc1cc2nc(C3CCCCC3)[nH]c2cc1SCc1ccccc1)c1ccccc1 | 30 | – | – | – |
| O=C(Nc1cc2nc(C3CCCCC3)[nH]c2cc1Oc1ccc(F)cc1)c1ccc(F)cc1F | 44 | 12.5 (≈ 26.9 µM) | > 200 | inhibition [3]: Dose-dependent effect |
| CCCCSc1cc2[nH]c(C3CCCCC3)nc2cc1NC(=O)CCc1ccccc1 | 33 | – | – | – |
| CCCCSc1cc2[nH]c(C3CCCCC3)nc2cc1NC(=O)c1ccc(F)cc1F | 51 | 1.25 (≈ 2.82 µM) | > 200 | – |
| CCCCOC(=O)Nc1cc2nc(C3CCCCC3)[nH]c2cc1N(CC)CC | – | 0.78 (≈ 2.02 µM) | – | – |
| O=S(=O)(Nc1cc2nc(C3CCCCC3)[nH]c2cc1Sc1ccc(F)cc1)c1ccccc1 | 30 | – | – | – |
| CCN(CC)c1cc2[nH]c(C3CCCCC3)nc2cc1NC(=O)c1ccc(OC)cc1 | – | 3.1 (≈ 7.37 µM) | – | – |
| C=CCCC(=O)Nc1cc2nc(C3CCCCC3)[nH]c2cc1OCCCC | 28 | – | – | – |
| COc1ccc(C(=O)Nc2cc3nc(C4CCCCC4)[nH]c3cc2Oc2ccc(F)cc2)cc1 | – | 3.13 (≈ 6.81 µM) | 40 | – |
| CCOc1cc2[nH]c(C3CCCCC3)nc2cc1NC(=O)c1ccc(C)cc1 | 65 | – | – | – |
| CCCCSc1cc2[nH]c(C3CCCCC3)nc2cc1NS(=O)(=O)c1ccccc1 | 42 | – | – | – |
| C=CCCC(=O)Nc1cc2nc(C3CCCCC3)[nH]c2cc1Sc1ccccc1 | 56 | – | – | – |
| CCCCSc1cc2[nH]c(C3CCCCC3)nc2cc1NC(=O)c1ccc(C(C)(C)C)cc1 | 45 | – | – | – |
| C=CCCC(=O)Nc1cc2nc(C3CCCCC3)[nH]c2cc1Sc1ccc(F)cc1 | 41 | – | – | – |
| C=CCCC(=O)Nc1cc2nc(C3CCCCC3)[nH]c2cc1SCc1ccccc1 | 64 | – | – | – |
| CCCOC(=O)Nc1cc2nc(C3CCCCC3)[nH]c2cc1SCc1ccccc1 | 28 | – | – | – |
| CCCCOC(=O)Nc1cc2nc(C3CCCCC3)[nH]c2cc1Oc1ccc(F)cc1 | – | 0.63 (≈ 1.48 µM) | 60 | inhibition [3]: Dose-dependent effect; Kd [4]: 1.32 µM; inhibition [5]: Active |
| Cc1ccc(C(=O)Nc2cc3nc(C4CCCCC4)[nH]c3cc2Oc2ccc(F)cc2)cc1 | 36 | 1.56 (≈ 3.52 µM) | 26 | – |
| C=CCCC(=O)Nc1cc2nc(C3CCCCC3)[nH]c2cc1Oc1ccc(F)cc1 | 54 | 12.5 (≈ 30.7 µM) | > 200 | – |
| CCCOC(=O)Nc1cc2nc(C3CCCCC3)[nH]c2cc1Sc1ccc(F)cc1 | 46 | – | – | – |
| Cc1ccc(C(=O)Nc2cc3nc(C4CCCCC4)[nH]c3cc2Sc2ccccc2)cc1 | 31 | 6.25 (≈ 14.2 µM) | 6.25 | – |
| CCCCSc1cc2[nH]c(C3CCCCC3)nc2cc1NC(=O)c1ccc(C)cc1 | 53 | – | > 200 | – |
| C=CCCC(=O)Nc1cc2nc(C3CCCCC3)[nH]c2cc1SCCCC | 52 | – | – | – |
